Here are results for 13 molecules from ChEMBL document CHEMBL3351567, “Heterodimeric ent-kauranoids from Isodon tenuifolius” (J Nat Prod, 2014).

What all share (assay type): functional, cell-based
In one experiment the test system is SW480. Nature of the experiment: Cytotoxicity against human SW480 cells after 48 hrs by MTT assay. The following applies: SW480, 48 h. The method in brief:
(§1)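 Cells grown in RPMI-1640 or DMEM with 10% FBS, 37 °C, 5% CO2. Seeded at 1 × 10^5 cells/mL in 100 μL; adherent lines attached 12 h before dosing, suspension cells seeded at dosing. Compound at various concentrations in triplicate, 48 h. MTT (100 μg) added for 4 h, lysed with 20% SDS–50% DMF, OD 595 nm. IC50 by Reed–Muench method; cisplatin and paclitaxel as positive controls.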

For a further experiment, the system named is SMMC-7721. Nature of the experiment: Cytotoxicity against human SMMC7721 cells after 48 hrs by MTT assay. The following applies: SMMC-7721, 48 h. The method in brief: as §1
(Tetrazolium assays rely on reduction of a dye to a coloured formazan, in cell work by metabolically active cells.)

The subject of the next experiment is A549. Briefly: Cytotoxicity against human A549 cells after 48 hrs by MTT assay. The settings on record: A549, 48 h. The method in brief: as §1
The nature of experiment [1]: Cytotoxicity against human HL60 cells after 48 hrs by MTT assay. The following applies: HL-60, 48 h. In short, it runs like this: as §1
In a further experiment the test system is MCF7. Briefly: Cytotoxicity against human MCF7 cells after 48 hrs by MTT assay. The following applies: MCF7, 48 h. The method in brief: as §1

Structures are written as SMILES.

With `COC[C@@]1(C[C@@H]2C(=O)[C@]34C[C@H]2C[C@H](OC(C)=O)[C@H]3[C@]2(C)[C@@H](OC(C)=O)C[C@H](O)C(C)(C)[C@H]2C(=O)[C@@H]4O)C(=O)[C@]23C[C@H]1C[C@H](OC(C)=O)[C@H]2[C@]1(C)[C@@H](OC(C)=O)C[C@H](O)C(C)(C)[C@H]1C(=O)[C@@H]3O`, the IC50 (with SW480; in the experiment with SMMC-7721; with A549; in experiment [1]; in the experiment with MCF7) was above 10 µM each time.

For the molecule `COC[C@@]1(C[C@@H]2C(=O)[C@]34C[C@H]2C[C@H](OC(C)=O)[C@H]3[C@]2(C)[C@@H](OC(C)=O)C[C@H](O)C(C)(C)[C@H]2C(=O)[C@@H]4O)C(=O)[C@]23C[C@H]1C[C@H](OC(C)=O)[C@H]2[C@]1(C)[C@@H](OC(C)=O)C[C@H](O)C(C)(C)[C@H]1C(=O)[C@H]3O`, the half-maximal inhibitory concentration (IC50) (in the experiment with SW480; in the experiment with SMMC-7721; in the experiment on A549; in experiment [1]; in the experiment with MCF7) was above 10 µM throughout.

With `CC(=O)O[C@H]1C[C@@H]2C[C@@]3(C(=O)[C@]24CCC2=C(O4)[C@]45C[C@H]2C[C@H](OC(C)=O)[C@H]4[C@]2(C)[C@@H](OC(C)=O)C[C@H](O)C(C)(C)[C@H]2C(=O)[C@@H]5OC(C)=O)[C@@H]1[C@]1(C)[C@@H](OC(C)=O)C[C@H](OC(C)=O)C(C)(C)[C@H]1C(=O)[C@@H]3O`, the IC50 (in the experiment on SW480; in the experiment on SMMC-7721; in the experiment on A549; in experiment [1]; in the experiment on MCF7) was above 10 µM throughout.

For the molecule `COC[C@@]1(C[C@@H]2C(=O)[C@]34C[C@H]2C[C@H](OC(C)=O)[C@H]3[C@]2(C)[C@@H](OC(C)=O)C[C@H](O)C(C)(C)[C@H]2C(=O)[C@@H]4O)C(=O)[C@]23C[C@H]1C[C@H](O)[C@H]2[C@@]1(C)[C@H](C(=O)[C@@H]3O)C(C)(C)[C@@H](O)C[C@@H]1O`, the IC50 (with SW480; in the experiment with SMMC-7721; in the experiment on A549; in experiment [1]; with MCF7) was above 10 µM throughout.

Take `CC(=O)O[C@H]1C(=O)[C@@]2(C)[C@H]([C@H](OC(=O)c3ccccc3)[C@]3(O)C[C@H](OC(=O)[C@H](O)[C@@H](NC(=O)c4ccccc4)c4ccccc4)C(C)=C1C3(C)C)[C@]1(OC(C)=O)CO[C@@H]1C[C@@H]2O` [PACLITAXEL]: the IC50 (in the experiment with SMMC-7721; in the experiment on A549; in experiment [1]; with MCF7) was below 0.008 µM each time.

`CC(=O)O[C@H]1C[C@@H]2C[C@@]3(C(=O)[C@H]2C[C@]2(CO)C(=O)[C@]45C[C@H]2C[C@H](OC(C)=O)[C@H]4[C@]2(C)[C@@H](OC(C)=O)C[C@H](O)C(C)(C)[C@H]2C(=O)[C@@H]5O)[C@@H]1[C@]1(C)[C@@H](OC(C)=O)C[C@H](O)C(C)(C)[C@H]1C(=O)[C@@H]3O`: the IC50 (with SW480; in the experiment with SMMC-7721; with A549; in experiment [1]; in the experiment with MCF7) was above 10 µM throughout.

In the case of `COC[C@@]1(C[C@@H]2C(=O)[C@]34C[C@H]2C[C@H](OC(C)=O)[C@H]3[C@@]2(C)[C@H](C(=O)[C@@H]4O)C(C)(C)[C@@H](O)C[C@@H]2O)C(=O)[C@]23C[C@H]1C[C@H](OC(C)=O)[C@H]2[C@]1(C)[C@@H](OC(C)=O)C[C@H](O)C(C)(C)[C@H]1C(=O)[C@@H]3O`, the IC50 (in the experiment with SW480; with SMMC-7721; in the experiment with A549; in experiment [1]; in the experiment with MCF7) was above 10 µM each time.

Turning to `CC(=O)O[C@H]1C[C@@H]2C[C@@]3(C(=O)[C@]24CCC2=C(O4)[C@@]45CC(=O)[C@@H]6C(C)(C)[C@@H](OC(C)=O)C[C@H](O)[C@@]6(C)[C@@H]4C(=O)C[C@@H]2C5)[C@@H]1[C@]1(C)[C@@H](OC(C)=O)C[C@H](O)C(C)(C)[C@H]1C(=O)[C@@H]3OC(C)=O`, the IC50 (with SW480; in the experiment on SMMC-7721; with A549; in experiment [1]; in the experiment with MCF7) was above 10 µM in each case.

For `CC(=O)O[C@H]1C[C@@H]2C[C@@]3(C(=O)[C@]24CC[C@@]42C(=O)[C@]45C[C@H]2C[C@H](OC(C)=O)[C@H]4[C@]2(C)[C@@H](OC(C)=O)C[C@H](O)C(C)(C)[C@H]2C(=O)[C@@H]5O)[C@@H]1[C@]1(C)[C@@H](OC(C)=O)C[C@H](OC(C)=O)C(C)(C)[C@H]1C(=O)[C@@H]3OC(C)=O`, the IC50 (in the experiment on SW480; in the experiment on SMMC-7721; in the experiment with A549; in experiment [1]; in the experiment on MCF7) was above 10 µM in each case.

Turning to `CC(=O)O[C@H]1C[C@@H]2C[C@@]3(CC(=O)[C@@H]4C(C)(C)[C@@H](O)C[C@H](OC(C)=O)[C@@]4(C)[C@H]13)C(=O)[C@]21CC[C@@]12C(=O)[C@]13C[C@H]2C[C@H](OC(C)=O)[C@H]1[C@]1(C)[C@@H](OC(C)=O)C[C@H](O)C(C)(C)[C@H]1C(=O)[C@@H]3OC(C)=O`, the IC50 (with SW480; in the experiment with SMMC-7721; with A549; in experiment [1]; with MCF7) was above 10 µM throughout.

Turning to `CC(=O)O[C@H]1C[C@@H]2C[C@@]3(C4=C2CC[C@@]2(O4)C(=O)[C@]45C[C@H]2C[C@H](OC(C)=O)[C@H]4[C@]2(C)[C@@H](OC(C)=O)C[C@H](O)C(C)(C)[C@H]2C(=O)[C@@H]5OC(C)=O)[C@@H]1[C@]1(C)[C@@H](OC(C)=O)C[C@H](OC(C)=O)C(C)(C)[C@H]1C(=O)[C@@H]3O`, the IC50 in the experiment on SW480 was 4 µM; with SMMC-7721, 9.9 µM; with A549, above 10 µM; in experiment [1] it was 4.6 µM; with MCF7, 4.2 µM.

Regarding `CC(=O)O[C@H]1C[C@@H]2C[C@@]3(C(=O)[C@]24CCC2=C(O4)[C@]45C[C@H]2C[C@H](OC(C)=O)[C@H]4[C@]2(C)[C@@H](OC(C)=O)C[C@H](O)C(C)(C)[C@H]2[C@@H](O)[C@@H]5O)[C@@H]1[C@]1(C)[C@@H](OC(C)=O)C[C@H](O)C(C)(C)[C@H]1[C@@H](O)[C@@H]3O`, the IC50 (with SW480; with SMMC-7721; with A549; in experiment [1]; in the experiment on MCF7) was above 10 µM throughout.

As for `CC(=O)O[C@H]1C[C@@H]2C[C@@]3(C(=O)[C@]24CCC2=C(O4)[C@]45C[C@H]2C[C@H](OC(C)=O)[C@H]4[C@]2(C)[C@@H](OC(C)=O)C[C@H](O)C(C)(C)[C@H]2C(=O)[C@@H]5O)[C@@H]1[C@]1(C)[C@@H](OC(C)=O)C[C@H](O)C(C)(C)[C@H]1C(=O)[C@@H]3O`, the IC50 (in the experiment on SW480; in the experiment with SMMC-7721; in the experiment on A549; in experiment [1]; in the experiment on MCF7) was above 10 µM each time.

A word on the IC50: it is the midpoint of a concentration-inhibition curve.
